Measured values of several laboratories.
Values after ≈ are worked out from the molar mass of the structure shown.

| Structure (SMILES) | target or system | assay | system | conditions | endpoint | result |
| --- | --- | --- | --- | --- | --- | --- |
| CCCCCCCCCOc1ccc2[nH]cc(CCN)c2c1 | HN-6 | cell growth or viability | – | 72 h | IC50 | 15.9 µM |
| Cc1ccc2[nH]c3c(c2c1)CCCC3NCCc1ccc(Br)cc1 (stereo not drawn) | Micrococcus luteus | microbial growth, broth dilution | DSM1790 | – | MIC | 2 µg/mL (≈ 5.22 µM) |
| COC(=O)c1cc(-c2cccc(NC(=O)Nc3ccc(Cl)c(Cl)c3)c2)on1 | Escherichia coli | microbial growth, broth dilution | ATCC25922 | – | MIC | > 64 µg/mL |
| O=C(NCCc1c[nH]c2ccccc12)C(=O)c1cn(Cc2ccc(Cl)cc2)c2ccccc12 | C4-2 | cell growth or viability, MTT | – | – | IC50 | > 100 µM |
| COC(=O)c1cc(-c2cccc(NC(=O)Nc3cccc(F)c3)c2)on1 | Escherichia coli | microbial growth, broth dilution | ATCC25922 | – | MIC | > 64 µg/mL |
| Clc1ccc(-c2nc3ccccc3n2Cc2ccccc2)cc1 | Staphylococcus aureus | microbial growth, broth dilution | ATCC43300 MRSA | drug-resistant strain | MIC | 256 µg/mL (≈ 803 µM) |
| CCOC(=O)c1nnn(-c2cccc(NC(=O)Nc3ccc(Cl)c(Cl)c3)c2)c1C | Escherichia coli | microbial growth, broth dilution | ATCC25922 | – | MIC | > 64 µg/mL |
| OCC(CO)CCn1cnc2c(Cl)ncnc21 | Severe acute respiratory syndrome coronavirus | plaque formation, inhibitor | Vero C1008 | – | IC50 | > 300 µM |
| CSc1ccc(-c2nc3ccccc3[nH]2)cc1 | Staphylococcus aureus | microbial growth, broth dilution | ATCC43300 MRSA | drug-resistant strain | MIC | 32 µg/mL (≈ 133 µM) |
| c1cc2c(ccc3c4c([nH]c32)CCCC4)cn1 | MDA-MB-468 | cell growth or viability, MTT | – | – | IC50 | 7.9 µM |
| COC(=O)c1cc(-c2cccc(NC(=S)Nc3ccc(C#N)cc3)c2)on1 | Escherichia coli | microbial growth, broth dilution | ATCC25922 | – | MIC | > 64 µg/mL |
| c1ccc2[nH]c(-c3ccc4c(c3)OCO4)nc2c1 | Staphylococcus aureus | microbial growth, broth dilution | ATCC43300 MRSA | drug-resistant strain | MIC | 256 µg/mL (≈ 1070 µM) |
| COC(=O)c1cc(-c2cccc(NC(=O)NCc3ccccc3)c2)on1 | Escherichia coli | microbial growth, broth dilution | ATCC25922 | – | MIC | > 64 µg/mL |
| OCC(CCn1cnc2c(Cl)ncnc21)COCc1ccccc1 (stereo not drawn) | Severe acute respiratory syndrome coronavirus | plaque formation, inhibitor | Vero C1008 | – | IC50 | > 300 µM |
| COc1ccc2c(C(=O)C(=O)NCCc3c[nH]c4ccccc34)cn(Cc3ccc(Cl)cc3)c2c1 | C4-2 | cell growth or viability, MTT | – | – | IC50 | > 100 µM |
| COc1ncnc2c1ncn2[C@@H]1O[C@H](CO)[C@@H](O)[C@H]1O | Severe acute respiratory syndrome coronavirus | plaque formation, inhibitor | Vero C1008 | – | IC50 | > 300 µM |
| C=CCn1c(-c2ccc(Cl)cc2)nc2ccc(C)cc21 | Staphylococcus aureus | microbial growth, broth dilution | ATCC43300 MRSA | drug-resistant strain | MIC | 32 µg/mL (≈ 113 µM) |
| COC(=O)c1cc(-c2cccc(NC(=O)Nc3ccc(C)cc3)c2)on1 | Escherichia coli | microbial growth, broth dilution | ATCC25922 | – | MIC | > 64 µg/mL |
| OCC1CC(n2cnc3c(Cl)ncnc32)C1CO (stereo not drawn) | Severe acute respiratory syndrome coronavirus | plaque formation, inhibitor | Vero C1008 | – | IC50 | > 300 µM |
| Cc1ccc2nc(-c3cc(Br)ccc3O)[nH]c2c1 | Staphylococcus aureus | microbial growth, broth dilution | ATCC43300 MRSA | drug-resistant strain | MIC | 128 µg/mL (≈ 422 µM) |
| Nc1ncnc2c([C@@H]3N[C@H](CO)[C@@H](O)[C@H]3O)c[nH]c12 | Severe acute respiratory syndrome coronavirus | viral replication, inhibitor | Vero 76 | 3 µM | inhibition | 0% |
| Cc1ccc2nc(-c3ccc([N+](=O)[O-])cc3)n(Cc3ccccc3)c2c1 | Staphylococcus aureus | microbial growth, broth dilution | ATCC43300 MRSA | drug-resistant strain | MIC | 16 µg/mL (≈ 46.6 µM) |
| Cn1cnc2nc(NCc3ccc(Cl)c(Cl)c3)[nH]c(=O)c21 | Lactobacillus acidophilus | microbial growth, agar dilution | – | 48 h | MIC | 8 µg/mL (≈ 24.7 µM) |
| Cc1ccc2nc(-c3ccccc3Cl)[nH]c2c1 | Staphylococcus aureus | microbial growth, broth dilution | ATCC43300 MRSA | drug-resistant strain | MIC | 256 µg/mL (≈ 1050 µM) |
| COC(=O)c1cc(-c2cccc(NC(=S)Nc3ccc(F)c(Cl)c3)c2)on1 | Escherichia coli | microbial growth, broth dilution | ATCC25922 | – | MIC | > 64 µg/mL |
| Cc1ccc2nc(-c3ccc(Cl)cc3Cl)[nH]c2c1 | Staphylococcus aureus | microbial growth, broth dilution | ATCC43300 MRSA | drug-resistant strain | MIC | 128 µg/mL (≈ 462 µM) |
| COC(=O)c1cc(-c2cccc(NC(=S)Nc3ccccc3Cl)c2)on1 | Escherichia coli | microbial growth, broth dilution | ATCC25922 | – | MIC | > 64 µg/mL |
